Test results from PMC7810372 (Science Advances, 2021).

How the values were obtained:
[1] = tested on: MDA231 BAX/BAK knockdown (siRNA) cells; test: Drug screen and low-throughput cell viability; format: cell-based, human; conditions: 48 hr treatment, CellTiter-Glo % survival, BAX/BAK KD versus control
BT-549 cells = test: Extracellular flux assay, ECAR; format: cell-based, human; conditions: 2 µM, 24 hrs
In short: (§1)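 Seahorse XF96: cells were seeded for 24 h, then treated for a further 24 h. One hour before the run they were changed to XF Base medium, pH 7.4, with 1 mM L-glutamine. ECAR was read three times at baseline and three times after each sequential injection of glucose (10 mM), oligomycin (1 µM) and 2-DG (50 mM). Readings were protein-normalized, baseline-subtracted and expressed as fold change versus DMSO.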

aldolase in BT-549 cells = test: Aldolase activity assay; format: cell-based, human; conditions: 24 hr treatment
In short: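 Cells (1×10^6 for MDA231) were exposed to test compound for 24 h. Aldolase or GAPDH activity was then measured with a commercial kit following the maker's protocol. Values were normalized to protein concentration and expressed as fold change relative to DMSO.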

HDAC6 = target: T1, HDAC6 (Homo sapiens, UniProt Q9UBN7); test: HDAC inhibitory assay; format: biochemical
T1 sequence (Q9UBN7 1-1215): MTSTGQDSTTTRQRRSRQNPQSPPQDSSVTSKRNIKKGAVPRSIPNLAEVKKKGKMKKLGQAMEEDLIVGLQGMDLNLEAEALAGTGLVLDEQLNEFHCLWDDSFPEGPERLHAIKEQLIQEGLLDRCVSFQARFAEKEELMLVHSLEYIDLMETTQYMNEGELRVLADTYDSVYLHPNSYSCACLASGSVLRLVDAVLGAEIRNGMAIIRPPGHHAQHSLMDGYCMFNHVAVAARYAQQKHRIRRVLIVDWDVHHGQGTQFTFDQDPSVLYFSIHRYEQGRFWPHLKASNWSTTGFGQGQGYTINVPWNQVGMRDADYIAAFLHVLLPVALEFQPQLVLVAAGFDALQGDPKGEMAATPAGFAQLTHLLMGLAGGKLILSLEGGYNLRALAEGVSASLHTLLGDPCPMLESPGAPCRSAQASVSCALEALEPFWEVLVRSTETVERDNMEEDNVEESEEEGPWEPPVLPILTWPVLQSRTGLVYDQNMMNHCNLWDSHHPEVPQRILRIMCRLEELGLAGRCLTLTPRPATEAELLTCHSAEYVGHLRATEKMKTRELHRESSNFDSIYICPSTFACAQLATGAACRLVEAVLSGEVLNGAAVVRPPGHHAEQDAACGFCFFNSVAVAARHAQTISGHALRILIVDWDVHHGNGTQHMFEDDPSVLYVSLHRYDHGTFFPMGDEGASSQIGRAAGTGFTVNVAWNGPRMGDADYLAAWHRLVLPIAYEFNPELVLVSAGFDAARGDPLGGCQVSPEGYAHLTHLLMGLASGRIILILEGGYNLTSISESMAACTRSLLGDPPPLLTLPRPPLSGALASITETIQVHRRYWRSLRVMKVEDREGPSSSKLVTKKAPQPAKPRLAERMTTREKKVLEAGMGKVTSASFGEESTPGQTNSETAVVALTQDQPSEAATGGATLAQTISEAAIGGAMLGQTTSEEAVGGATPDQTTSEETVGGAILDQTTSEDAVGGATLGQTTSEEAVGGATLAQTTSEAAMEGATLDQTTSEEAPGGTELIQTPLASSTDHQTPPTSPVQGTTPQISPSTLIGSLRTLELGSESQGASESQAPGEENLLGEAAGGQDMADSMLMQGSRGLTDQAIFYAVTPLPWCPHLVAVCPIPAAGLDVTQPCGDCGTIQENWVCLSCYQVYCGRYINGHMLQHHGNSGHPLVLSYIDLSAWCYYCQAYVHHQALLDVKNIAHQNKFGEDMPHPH

HDAC1 = HDAC1 (Homo sapiens, UniProt Q13547); test: HDAC inhibitory assay; format: biochemical
HDAC8 = target: T2, HDAC8 (Homo sapiens, UniProt Q9BY41); test: HDAC inhibitory assay; format: biochemical
T2 sequence (Q9BY41 1-377): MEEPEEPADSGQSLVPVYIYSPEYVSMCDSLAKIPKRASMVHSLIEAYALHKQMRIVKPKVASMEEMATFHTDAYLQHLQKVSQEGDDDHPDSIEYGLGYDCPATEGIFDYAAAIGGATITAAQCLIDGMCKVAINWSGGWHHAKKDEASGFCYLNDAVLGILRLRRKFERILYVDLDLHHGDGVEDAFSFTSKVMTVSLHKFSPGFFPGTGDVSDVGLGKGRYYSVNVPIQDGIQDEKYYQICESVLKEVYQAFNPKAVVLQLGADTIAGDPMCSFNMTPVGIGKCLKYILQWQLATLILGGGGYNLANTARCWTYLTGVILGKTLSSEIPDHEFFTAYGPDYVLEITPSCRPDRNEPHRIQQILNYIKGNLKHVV

HDAC7 = target: T3, HDAC7 (Homo sapiens, UniProt Q8WUI4); test: HDAC inhibitory assay; format: biochemical
T3 sequence (Q8WUI4 1-952): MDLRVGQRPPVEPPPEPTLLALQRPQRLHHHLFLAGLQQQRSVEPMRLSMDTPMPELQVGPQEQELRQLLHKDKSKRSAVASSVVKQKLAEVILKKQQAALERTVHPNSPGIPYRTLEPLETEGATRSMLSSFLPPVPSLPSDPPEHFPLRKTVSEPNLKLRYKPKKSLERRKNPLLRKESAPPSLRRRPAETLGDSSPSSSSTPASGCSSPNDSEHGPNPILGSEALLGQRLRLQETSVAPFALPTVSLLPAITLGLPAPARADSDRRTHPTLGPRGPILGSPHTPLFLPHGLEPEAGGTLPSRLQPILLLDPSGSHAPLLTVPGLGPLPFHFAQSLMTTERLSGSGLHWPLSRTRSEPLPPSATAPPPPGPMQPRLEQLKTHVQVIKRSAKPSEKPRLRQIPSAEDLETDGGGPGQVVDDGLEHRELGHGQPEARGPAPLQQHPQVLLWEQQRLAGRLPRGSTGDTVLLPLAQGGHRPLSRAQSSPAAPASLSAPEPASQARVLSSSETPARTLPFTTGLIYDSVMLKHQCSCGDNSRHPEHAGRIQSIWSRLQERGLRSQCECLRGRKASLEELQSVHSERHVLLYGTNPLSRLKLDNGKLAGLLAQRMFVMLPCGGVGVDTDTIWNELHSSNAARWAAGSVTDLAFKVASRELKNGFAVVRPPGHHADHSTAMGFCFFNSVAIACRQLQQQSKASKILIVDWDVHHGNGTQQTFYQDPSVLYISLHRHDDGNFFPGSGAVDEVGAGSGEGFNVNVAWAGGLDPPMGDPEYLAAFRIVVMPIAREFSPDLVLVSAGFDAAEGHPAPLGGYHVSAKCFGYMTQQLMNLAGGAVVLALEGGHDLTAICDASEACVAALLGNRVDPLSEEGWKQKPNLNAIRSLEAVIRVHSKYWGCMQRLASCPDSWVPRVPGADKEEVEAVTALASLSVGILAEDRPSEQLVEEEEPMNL

MDA231 cells = test: Extracellular flux assay, ECAR; format: cell-based, human; conditions: 2 µM, 24 hrs
In short: as §1

[2] = tested on: glucose transporter 1, hexokinase II; conditions: cited from earlier work

Sequence of HDAC1 (Q13547 whole entry): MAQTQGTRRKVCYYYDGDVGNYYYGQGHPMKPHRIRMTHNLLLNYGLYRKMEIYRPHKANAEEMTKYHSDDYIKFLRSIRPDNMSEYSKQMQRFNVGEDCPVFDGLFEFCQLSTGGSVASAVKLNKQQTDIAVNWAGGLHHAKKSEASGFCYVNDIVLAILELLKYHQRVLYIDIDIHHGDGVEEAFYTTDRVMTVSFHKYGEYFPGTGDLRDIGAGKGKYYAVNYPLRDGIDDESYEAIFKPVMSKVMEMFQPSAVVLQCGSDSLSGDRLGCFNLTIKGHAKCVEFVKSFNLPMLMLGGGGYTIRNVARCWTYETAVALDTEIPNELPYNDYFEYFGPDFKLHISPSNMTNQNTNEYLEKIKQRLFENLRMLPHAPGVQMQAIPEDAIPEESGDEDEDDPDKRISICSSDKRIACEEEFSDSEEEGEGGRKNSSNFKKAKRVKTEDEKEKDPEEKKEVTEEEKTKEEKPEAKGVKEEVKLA

CN(C)CC[C@H](CSc1ccccc1)Nc1ccc(S(=O)(=O)NC(=O)c2ccc(N3CCN(Cc4ccccc4-c4ccc(Cl)cc4)CC3)cc2)cc1[N+](=O)[O-] [ABT-737]
response to apoptosis-inducing agents [1]: broadly resistant

O=C(CCCCCCNC(=O)c1cnc(N(c2ccccc2)c2ccccc2Cl)nc1)NO [ACY-241]
glycolysis and glycolytic capacity (ECAR) (BT-549 cells; 1 µM): confirmed all the above results

O=C(CCCCCCNC(=O)c1cnc(N(c2ccccc2)c2ccccc2)nc1)NO [ACY-1215]
aldolase enzymatic activity (aldolase in BT-549 cells): reduced aldolase activity

O=C(CCCCCCC(=O)Nc1ccccc1)NO [SAHA, suberoylanilide hydroxamic acid]
inhibition of HDAC activity (HDAC6): inhibits the activity | inhibition of HDAC activity (HDAC1): inhibits the activity | inhibition of HDAC activity (HDAC8): inhibits the activity | inhibition of HDAC activity (HDAC7): inhibits the activity

COc1cc([C@@H]2c3cc4c(cc3[C@@H](O[C@@H]3O[C@@H]5CO[C@@H](C)O[C@H]5[C@H](O)[C@H]3O)[C@H]3COC(=O)[C@H]23)OCO4)cc(OC)c1O [etoposide]
response to apoptosis-inducing agents [1]: broadly resistant

O=C(CCCCCCC(=O)Nc1ccc([C@H]2O[C@@H](CSc3nc(-c4ccccc4)c(-c4ccccc4)o3)C[C@@H](c3ccc(CO)cc3)O2)cc1)NO [tubacin]
glycolysis and glycolytic capacity (ECAR) (BT-549 cells): confirmed all the above results | extracellular acidification rate (ECAR) (MDA231 cells): reduction

CCCC(CCC)C(=O)O [valproate]
glucose transporter 1 [2]: reduction in the glucose transporter 1 | hexokinase II activity [2]: reduction in hexokinase II activity
